Compound activity deposited in PubChem by several laboratories.
PAFAH1B3 inh – PAFAH1B3 (human) inhibition. Q15102. recombinant PAFAH1B3, FP-rhodamine probe, fluorescence polarization. inhibition, % at 3.39 µM. 0.28% of 340,000 active. AID 492972;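 active means inhibition above the screen-wide average of all tested compounds plus 3 SD, cut at about 25% in these data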
PAFAH1B2 FP inh – PAFAH1B2 (human) inhibition | P68402 | recombinant PAFAH1B2, FP-rhodamine activity probe, fluorescence polarization | inhibition, % at 3.39 µM | 1.2% of 340,000 active;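 active means inhibition above the mean of all tested compounds plus 3 SD, cut at about 24% in these data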
PAFAH2 inh – inhibitors of human PAFAH2; Q99487; 0.99% of 340,000 active; AID 492956; inhibition, % at 3.39 µM; recombinant PAFAH2, FP-rhodamine activity probe, fluorescence polarization;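 active means inhibition above the mean over all tested compounds plus 3 SD, cut at about 30% in these data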;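 further: inhibitors block probe labeling of enzyme so polarization drops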
Apaf1 inhib – inhibitors of human Apaf-1 apoptosome. O14727. reconstituted apoptosome caspase-3 activity, DEVD-Rh110 fluorescence. inhibition, % at 20 µM. 0.71% of 330,000 active. AID 489030; active means inhibition of at least 40% at 20 µM
Target sequence (O14727 whole entry, looked up): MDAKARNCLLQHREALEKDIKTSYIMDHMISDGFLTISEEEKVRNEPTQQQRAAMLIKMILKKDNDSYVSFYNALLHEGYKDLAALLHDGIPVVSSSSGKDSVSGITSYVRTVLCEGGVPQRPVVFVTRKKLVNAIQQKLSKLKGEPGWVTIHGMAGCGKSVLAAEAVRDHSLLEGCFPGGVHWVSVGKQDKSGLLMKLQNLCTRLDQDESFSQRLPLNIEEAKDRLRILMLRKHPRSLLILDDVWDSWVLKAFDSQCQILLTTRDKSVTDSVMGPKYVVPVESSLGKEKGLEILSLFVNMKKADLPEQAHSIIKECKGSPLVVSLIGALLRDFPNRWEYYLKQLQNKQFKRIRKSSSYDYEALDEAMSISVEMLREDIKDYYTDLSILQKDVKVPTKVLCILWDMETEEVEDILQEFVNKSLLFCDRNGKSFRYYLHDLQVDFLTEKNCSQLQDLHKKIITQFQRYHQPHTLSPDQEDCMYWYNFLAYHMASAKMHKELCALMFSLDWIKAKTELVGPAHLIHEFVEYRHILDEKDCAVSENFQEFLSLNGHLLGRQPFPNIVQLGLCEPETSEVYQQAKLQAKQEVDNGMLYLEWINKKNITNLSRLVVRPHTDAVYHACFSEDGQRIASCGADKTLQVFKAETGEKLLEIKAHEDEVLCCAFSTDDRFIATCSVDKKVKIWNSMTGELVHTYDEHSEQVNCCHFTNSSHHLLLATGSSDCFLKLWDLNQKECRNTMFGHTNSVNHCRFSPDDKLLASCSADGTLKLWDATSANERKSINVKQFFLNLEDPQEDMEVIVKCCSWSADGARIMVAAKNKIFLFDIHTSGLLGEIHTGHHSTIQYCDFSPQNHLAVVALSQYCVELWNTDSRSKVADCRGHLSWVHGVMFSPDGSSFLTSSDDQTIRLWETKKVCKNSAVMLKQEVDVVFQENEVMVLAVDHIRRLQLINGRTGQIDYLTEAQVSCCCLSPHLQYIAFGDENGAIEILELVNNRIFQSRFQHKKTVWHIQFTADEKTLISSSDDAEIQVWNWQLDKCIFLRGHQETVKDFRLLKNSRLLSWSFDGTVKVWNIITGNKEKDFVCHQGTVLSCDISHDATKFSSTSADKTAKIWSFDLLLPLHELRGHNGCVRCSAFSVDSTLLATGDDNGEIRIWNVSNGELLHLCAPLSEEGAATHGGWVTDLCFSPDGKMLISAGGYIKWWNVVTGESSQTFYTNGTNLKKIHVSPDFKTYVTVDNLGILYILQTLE
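Medium: Hepes buffer, pH 7.5 / System: biochemical Apaf-1 apoptosome reconstitution / Measured by: Rh110 fluorescence, excitation 480 nm, emission 540 nm / Times: compound with Apaf-1, dATP, procaspase-3 30 min, then 50 min reaction, room temperature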
pPAFAH FP inh – inhibitors of human plasma PAF acetylhydrolase (pPAFAH). Q13093. recombinant pPAFAH, FP-rhodamine probe fluorescence polarization. inhibition, % at 3.39 µM. 1.5% of 330,000 active. AID 463082;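 active means inhibition above the mean inhibition across the screen plus 3 SD, cut at about 25% in these data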;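 further: inhibitors block binding of the rhodamine activity-based probe so polarization drops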
Numbers stand for hits. A selection: hits, their analogues and other compounds. The true share with any hit is near 3.1%.

How did Cc1cccc(-n2c(SCc3cc(=O)n4ccsc4n3)nc3ccccc32)c1 do in these assays?
PAFAH1B3 inh: inactive; PAFAH1B2 FP inh: inactive; PAFAH2 inh: inactive; Apaf1 inhib: inactive; pPAFAH FP inh: 26.0

How did CC(=O)Nc1ccc(S(=O)(=O)NCCC(=O)Nc2ccc(C)c(F)c2)cc1 do in these assays?
PAFAH1B3 inh: inactive; PAFAH1B2 FP inh: inactive; PAFAH2 inh: inactive; Apaf1 inhib: inactive; pPAFAH FP inh: inactive

What do the screens show for `CC1CN(S(=O)(=O)c2cc(C(=O)NCCC3=CCCCC3)ccc2Cl)CC(C)O1` (configuration not stated)?
PAFAH1B3 inh: inactive; PAFAH1B2 FP inh: inactive; PAFAH2 inh: inactive; Apaf1 inhib: inactive; pPAFAH FP inh: inactive

How did CCOC(=O)Cc1ccc(NCc2ccc(Cl)cc2)cc1 do in these assays?
PAFAH1B3 inh: inactive; PAFAH1B2 FP inh: 24.4; PAFAH2 inh: inactive; Apaf1 inhib: inactive; pPAFAH FP inh: inactive

What do the screens show for `CC(=O)Nc1cc(Cl)c(N=Cc2ccc(O)cc2O)cc1Cl`?
PAFAH1B3 inh: inactive; PAFAH1B2 FP inh: inactive; PAFAH2 inh: inactive; Apaf1 inhib: inactive; pPAFAH FP inh: 41

How did COc1ccccc1C/C(N)=N/OC(=O)COc1cccc(C)c1C do in these assays?
PAFAH1B3 inh: inactive; PAFAH1B2 FP inh: inactive; PAFAH2 inh: inactive; Apaf1 inhib: inactive; pPAFAH FP inh: inactive

How did O=S(=O)(NC(CO)Cc1ccccc1)c1ccc(Br)cc1F (configuration not stated) do in these assays?
PAFAH1B3 inh: inactive; PAFAH1B2 FP inh: 29; PAFAH2 inh: inactive

How did CCN1CCN(S(=O)(=O)c2ccc(Cl)c(C(=O)NC3CCCCC3)c2)CC1 do in these assays?
PAFAH1B3 inh: inactive; PAFAH1B2 FP inh: 27.9; PAFAH2 inh: inactive; Apaf1 inhib: inactive; pPAFAH FP inh: inactive

What do the screens show for `N#CC1=C(S)N(c2ccccc2)C(c2ccc(-c3cccc(Cl)c3)o2)NC1=O` (configuration not stated)?
PAFAH1B3 inh: inactive; PAFAH1B2 FP inh: inactive; PAFAH2 inh: inactive; Apaf1 inhib: inactive; pPAFAH FP inh: 28

How did COc1cc(NC(=O)CN2c3cccc4cccc(c34)S2(=O)=O)cc(OC)c1OC do in these assays?
PAFAH1B3 inh: inactive; PAFAH1B2 FP inh: inactive; PAFAH2 inh: inactive; Apaf1 inhib: inactive; pPAFAH FP inh: inactive

What do the screens show for `O=C1C(=O)C(c2ccccc2)C(=O)C1c1ccccc1` (configuration not stated)?
PAFAH1B3 inh: inactive; PAFAH1B2 FP inh: 32; PAFAH2 inh: inactive

How did O=C(NCCc1ccccc1)c1nnc(CS(=O)(=O)c2ccccc2)o1 do in these assays?
PAFAH1B3 inh: inactive; PAFAH1B2 FP inh: inactive; PAFAH2 inh: inactive; Apaf1 inhib: inactive; pPAFAH FP inh: 28

Results for O=C(COC(=O)Cc1ccsc1)Nc1ccc(Cl)cn1 ?
PAFAH1B3 inh: inactive; PAFAH1B2 FP inh: inactive; PAFAH2 inh: inactive; Apaf1 inhib: inactive; pPAFAH FP inh: 28

Results for COc1cccc(C(=O)OCC(=O)c2ccc(Br)s2)c1 ?
PAFAH1B3 inh: inactive; PAFAH1B2 FP inh: inactive; PAFAH2 inh: 45.9; Apaf1 inhib: inactive; pPAFAH FP inh: inactive

How did CCOC(=O)c1c(C)oc2c1c(C(c1ccccc1)N1CCOCC1)c(O)c1ccccc12 (configuration not stated) do in these assays?
PAFAH1B3 inh: inactive; PAFAH1B2 FP inh: inactive; PAFAH2 inh: inactive; Apaf1 inhib: inactive; pPAFAH FP inh: inactive

How did O=C(N/N=C/c1ccc2cccc(OCc3ccccc3)c2n1)c1ccc(Cl)cc1 do in these assays?
PAFAH1B3 inh: inactive; PAFAH1B2 FP inh: inactive; PAFAH2 inh: inactive; Apaf1 inhib: inactive; pPAFAH FP inh: inactive

How did CC(C)c1ccc(S(=O)(=O)/N=C2/C=C(Sc3ncn[nH]3)C(=O)c3ccccc32)cc1 do in these assays?
PAFAH1B3 inh: 48.7; PAFAH1B2 FP inh: 45.7; PAFAH2 inh: 51.1; pPAFAH FP inh: inactive

Results for CCCn1c(CCC(=O)O)ccc1-c1ccc(OC)cc1 ?
PAFAH1B3 inh: inactive; PAFAH1B2 FP inh: inactive; PAFAH2 inh: inactive; Apaf1 inhib: inactive; pPAFAH FP inh: inactive

How did O=C(O)c1cccc2c1C(=O)c1ccc(-c3ccc(F)cc3F)cc1S2(=O)=O do in these assays?
PAFAH1B3 inh: inactive; PAFAH1B2 FP inh: inactive; PAFAH2 inh: inactive; Apaf1 inhib: inactive; pPAFAH FP inh: inactive

How did O=c1c2cc(Br)ccc2[nH]c(=S)n1Cc1ccccc1 do in these assays?
PAFAH1B3 inh: inactive; PAFAH1B2 FP inh: inactive; PAFAH2 inh: inactive; Apaf1 inhib: inactive; pPAFAH FP inh: 26

Results for Cc1ccc(C(=O)N/N=C/c2cn(Cc3ccccc3)c3ccccc23)cn1 ?
PAFAH1B3 inh: inactive; PAFAH1B2 FP inh: inactive; PAFAH2 inh: inactive; Apaf1 inhib: inactive; pPAFAH FP inh: inactive

Results for Cc1ccc(OCCC(=O)N(CCC(C)C)c2c(N)n(Cc3ccccc3)c(=O)[nH]c2=O)cc1 ?
PAFAH1B3 inh: inactive; PAFAH1B2 FP inh: inactive; PAFAH2 inh: inactive; Apaf1 inhib: inactive; pPAFAH FP inh: inactive

Results for COc1cc(OC)c(/C=N/N2CCN(c3ccccc3OC)CC2)c(OC)c1 ?
PAFAH1B3 inh: inactive; PAFAH1B2 FP inh: inactive; PAFAH2 inh: inactive; Apaf1 inhib: inactive; pPAFAH FP inh: inactive

How did COc1cccc(/C=C/C(=O)OCC(=O)NC(=O)NC2CCCC2)c1 do in these assays?
PAFAH1B3 inh: inactive; PAFAH1B2 FP inh: inactive; PAFAH2 inh: inactive; Apaf1 inhib: inactive; pPAFAH FP inh: inactive

What do the screens show for `Cc1ccc(S(=O)(=O)n2nc(-c3cccnc3)nc2N)cc1`?
PAFAH1B3 inh: inactive; PAFAH1B2 FP inh: 33; PAFAH2 inh: inactive; Apaf1 inhib: inactive; pPAFAH FP inh: inactive

Results for O=C(NCCc1ccc(Cl)cc1)c1ccc(=O)[nH]c1 ?
PAFAH1B3 inh: inactive; PAFAH1B2 FP inh: 30.1; PAFAH2 inh: inactive; Apaf1 inhib: inactive; pPAFAH FP inh: inactive

What do the screens show for `C=CCn1c(-c2cccn(Cc3ccccc3)c2=O)n[nH]c1=S`?
PAFAH1B3 inh: inactive; PAFAH1B2 FP inh: inactive; PAFAH2 inh: inactive; Apaf1 inhib: inactive; pPAFAH FP inh: inactive

What do the screens show for `Cc1ccc(C(=O)Nc2nc(-c3ccccn3)cs2)cc1S(=O)(=O)N1CCOCC1`?
PAFAH1B3 inh: inactive; PAFAH1B2 FP inh: inactive; PAFAH2 inh: inactive; Apaf1 inhib: inactive; pPAFAH FP inh: inactive

How did Cc1ccc(C(=O)CN2C(=O)C(=O)N(Cc3ccccc3)C2=O)cc1 do in these assays?
PAFAH1B3 inh: inactive; PAFAH1B2 FP inh: 26; PAFAH2 inh: inactive; Apaf1 inhib: inactive; pPAFAH FP inh: inactive

How did CC(=O)Nc1ccc(C(=O)COC(=O)CCc2ccccc2)c(F)c1 do in these assays?
PAFAH1B3 inh: inactive; PAFAH1B2 FP inh: inactive; PAFAH2 inh: inactive; Apaf1 inhib: inactive; pPAFAH FP inh: inactive

What do the screens show for `CC(C(=O)Nc1ccccc1-c1ccccc1)N1CCN(S(=O)(=O)c2ccccc2)CC1` (configuration not stated)?
PAFAH1B3 inh: inactive; PAFAH1B2 FP inh: 30.9; PAFAH2 inh: inactive; Apaf1 inhib: inactive; pPAFAH FP inh: inactive

Results for O=C(O)c1cc(O)ccc1O ?
PAFAH1B3 inh: inactive; PAFAH1B2 FP inh: inactive; PAFAH2 inh: inactive

How did CC(NC(=O)C12CC3CC(C)(CC(C)(C3)C1)C2)c1ccncc1 (configuration not stated) do in these assays?
PAFAH1B3 inh: inactive; PAFAH1B2 FP inh: 25; PAFAH2 inh: inactive; Apaf1 inhib: inactive; pPAFAH FP inh: inactive
